Experimental data as given in publication PMC2813939 (Neuropsychopharmacology : official publication of the …, 2009).
Where “and” joins values, the source holds several entries; their conditions need not be identical. Identical values can stand only once. Like-named read-outs stand apart in the source and are kept apart here.

Columns and labels:
[1] = cited from earlier work
[2] = target: T1, human D2 receptor (short isoform, D2S) (Homo sapiens, UniProt P14416); experiment: cell-based; assay type: binding
[3] = target: T1, human D2 receptor (short isoform, D2S); assay type: binding
[4] = target: T1, human D2 receptor (short isoform, D2S); assay type: binding; remark: listed apart in the source
GRK2 = experiment: Western blot of tetracycline-induced GRK2 expression in triple-transfected cells; assay type: cell-based, bovine; details: tetracycline 1 μg/ml 24 h; triple-transfected cells vs untreated cells; n=3
Outline: (§1)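 T-REx-293 cells stably triple-transfected with D2S receptor, tetracycline-inducible GRK2 and arrestin3; tetracycline 1 μg/ml (final) or vehicle 24 h at 36 °C. Lysed in 1% dodecyl maltopyranoside/PBS with protease inhibitors and N-ethylmaleimide; 20 μg protein run on 7.5% SDS-PAGE, PVDF. Rabbit polyclonal primaries 1 h RT (anti-GRK2 1:1000; anti-arrestin3 1:500), HRP anti-rabbit 1:15,000; ECL-Plus imaging and quantitation; % increase versus untreated cells.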

arrestin3 = assay type: cell-based, rat; details: tetracycline 1 μg/ml 24 h; triple-transfected cells vs untreated cells; n=2
Outline: as §1

[5] = internalized (Q+/MTSET+) vs surface (Q-/MTSET-)
[6] = read-out: Internalized D2 receptor (Q+/MTSET+) KI(i)
[7] = read-out: Surface D2 receptor (Q-/MTSET-) KI(s)

T1 sequence (P14416 1-414 isoform P14416-2): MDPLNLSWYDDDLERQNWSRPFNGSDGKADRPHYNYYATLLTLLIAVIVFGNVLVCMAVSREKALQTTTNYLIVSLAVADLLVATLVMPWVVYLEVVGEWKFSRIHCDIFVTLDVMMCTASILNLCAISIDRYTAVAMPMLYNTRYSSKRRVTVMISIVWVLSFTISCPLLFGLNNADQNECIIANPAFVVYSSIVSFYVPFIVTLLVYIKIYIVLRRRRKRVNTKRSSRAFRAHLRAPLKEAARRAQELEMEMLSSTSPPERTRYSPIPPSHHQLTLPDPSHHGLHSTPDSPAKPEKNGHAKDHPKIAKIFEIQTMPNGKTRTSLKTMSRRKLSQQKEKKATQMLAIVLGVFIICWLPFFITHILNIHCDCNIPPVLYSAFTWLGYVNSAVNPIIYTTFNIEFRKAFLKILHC

CC[11CH2]N1CCc2cccc3c2C1Cc1ccc(O)c(O)c1-3 (single isomer, unassigned; (-)) [NPA, (-)-N-[11C]propyl-norapomorphine]
Lipophilicity (Log P) ([1]; ref Wilson et al, 2005): 2.5 ^d†

C=CCN1CCC[C@H]1CNC(=O)c1cc(CCCF)cc(OC)c1OC [Fallypride]
Ki ([2]; Internalized D2 receptor (Q+/MTSET+) KI(i)): 0.92 ± 0.31 nM
Ki ([2]; Surface D2 receptor (Q-/MTSET-) KI(s)): 0.32 ± 0.06 nM
Affinity shift Ki(i)/Ki(s) [2, 5]: 2.9
Lipophilicity (Log P) ([1]; ref Laruelle, 2000): 2.4 ^a†

C[N+](C)(C)CCSS(C)(=O)=O.[Br-] [MTSET, [2-(trimethylammonium)ethyl] methanethiosulfonate bromide]
[3H]NMSP binding remaining, % of the total binding [3]: 10%

CCN1CCCC1CNC(=O)c1cc(S(N)(=O)=O)ccc1OC (stereo not drawn) [Sulpiride]
fraction of D2 receptors on the surface [2]: 80.9%
fraction of D2 receptors on the surface (high affinity) [2]: 85.8% and 43.1%
fraction of D2 receptors with high affinity [4]: 90% and 55% and 89.9%

CCN1CCC[C@H]1CNC(=O)c1c(O)c(Cl)cc(Cl)c1OC [Raclopride]
increase in the Ki at internalized receptors (decrease in affinity) [2]: about 2 fold

CCN1CCC[C@H]1CNC(=O)c1cc(I)cc(OC)c1OC [Epidepride]
Affinity shift Ki(i)/Ki(s) [2]: 2.4
Lipophilicity (Log kw) ([1]; ref Kessler et al, 1991): 2.1 ^c‡

CCCN1CCOC2c3cc(O)ccc3CCC21 (single isomer, unassigned; (+)) [PHNO, (+)-4-propyl-3,4,4a,5,6,10b-hexahydro-2H-naphtho[1,2-b][1,4]oxazin-9-ol]
Lipophilicity (Log P) ([1]; ref Wilson et al, 2005): 2.1 ^d†

CCN1CCC[C@H]1CNC(=O)c1c(OC)ccc(I)c1O [IBZM]
Ki [2, 6]: 0.23 ± 0.11 nM
Ki [2, 7]: 0.19 ± 0.05 nM

CCN1CCC[C@H]1CNC(=O)c1cc(Br)cc(OC)c1OC [FLB 457]
Affinity shift Ki(i)/Ki(s) [2, 5]: 3.0
Ki [2, 6]: 0.09 ± 0.02 nM
Ki [2, 7]: 0.03 ± 0.01 nM
Lipophilicity (Log kw) ([1]; ref Loc'h et al, 1996): 1.9 ^b‡

CN(C)[C@@H]1C(O)=C(C(N)=O)C(=O)[C@@]2(O)C(O)=C3C(=O)c4c(O)cccc4[C@@](C)(O)[C@H]3C[C@@H]12 [Tetracycline]
increase in GRK2 expression (GRK2): 190 ± 24%
increase in arrestin3 expression (arrestin3): 538 ± 75%

CCN1CCC[C@H]1CNC(=O)c1c(OC)ccc([123I])c1O [IBZM]
Affinity shift Ki(i)/Ki(s) [2, 5]: 1.2
Lipophilicity (Log P) ([1]; ref Laruelle, 2000): 2.8 ^a†

CN1CN(c2ccccc2)C2(CCN(CCCC(=O)c3ccc(F)cc3)CC2)C1=O [NMSP, N-methylspiperone]
Lipophilicity (Log P) ([1]; ref Laruelle, 2000): 3.3 ^a†
